Hits are enriched below; roughly 1.4% of the tested compounds scored in any of these assays.
NR1D1 modulator = Rev-erb alpha (human) modulation | Rev-erbα–FITC-DNA binding, fluorescence polarization, 90 min | activity, % at 10 µM | P20393 | 370,000 tested, 0.79% active | AID 1259318;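 active = activity above about 14%, limit read from the data; passing the limit was not always enough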;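 also: 0% = DMSO wells with 35 nM protein and 100% = DMSO wells with 750 nM protein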
NR2E3 ag-1 = activates human NR2E3 receptor; 360,000 tested, 0.35% active; inhibition of corepressor binding, % at 3.98 µM; AID 602229; CHO-S Gal4-NCOR/VP16-NR2E3 two-hybrid, luciferase; Q9Y5X4;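 active = inhibition above the mean of all tested compounds plus 3 SD, cut at about 70% in these data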;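 also: 0% = DMSO with NR2E3 transfected cells and 100% = cells lacking NR2E3 construct; higher means lower luciferase signal from less NR2E3 corepressor binding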
Target sequence (Q9Y5X4 whole entry, looked up, the tested form may be a part): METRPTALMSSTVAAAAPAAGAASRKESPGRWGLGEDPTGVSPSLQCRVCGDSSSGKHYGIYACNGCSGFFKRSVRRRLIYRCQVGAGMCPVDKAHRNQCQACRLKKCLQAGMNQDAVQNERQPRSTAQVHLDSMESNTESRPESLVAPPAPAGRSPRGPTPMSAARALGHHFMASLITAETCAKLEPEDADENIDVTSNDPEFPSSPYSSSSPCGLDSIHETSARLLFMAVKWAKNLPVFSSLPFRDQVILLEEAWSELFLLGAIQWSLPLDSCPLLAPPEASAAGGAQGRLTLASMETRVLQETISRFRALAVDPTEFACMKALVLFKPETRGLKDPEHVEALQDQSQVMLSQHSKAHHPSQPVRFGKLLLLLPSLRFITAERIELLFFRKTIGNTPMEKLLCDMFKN
PG9 binder = small molecules binding HIV-1 gp120 antibody PG9 | 360,000 tested, 0.43% active | inhibition, % at 6.7 µM | TR-FRET gp120-PG9 antibody binding; in the data active = inhibition above about 8.5%
NR2E3 ag-2 = NR2E3 (human) agonism; Q9Y5X4; GST-NR2E3/biotin-RetCOR TR-FRET, 1536-well; inhibition of corepressor binding, % at 4.78 µM; 320,000 tested, 0.12% active;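 active = percent inhibition above the cutoff of mean plus 3 SD of all tested compounds, set per screening campaign, cut at about 20% in these data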;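 also: 0% = DMSO wells and 100% = biotin wells as full block of FRET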
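Material: NR2E3–RetCOR corepressor complex | Quantity: 1.35 nM GST-tagged NR2E3 final | Schedule: 5 h at 4 °C | Replication: Singlicate compound wells | Reagent: RetCOR corepressor, biotinylated, 7 nM | Controls: Biotin wells as high control, 0.6% DMSO wells as low control | Signal: TR-FRET, Eu(K)-anti-GST donor, streptavidin-D2 acceptor, ex 340, em 617/671 nm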
PG9 bind confirm = PG9 antibody binding, confirmed; 1,500 tested, 90% active; inhibition, % at 6.7 µM; shares compounds with PG9 binder; TR-FRET PG9 antibody binding, biochemical; AID 651571; in the data active = inhibition above about 9%
PGV04 counter = counter-screen for PG9 binders: binding control antibody PGV04; AID 651604; shares compounds with PG9 binder; 1,500 tested, 95% active; TR-FRET PGV04 antibody-gp120 binding, biochemical; inhibition, % at 6.7 µM; in the data active = inhibition above about 9.5%
PG9 bind DR = small molecules binding HIV-1 gp120 antibody PG9. shares compounds with PG9 binder. TR-FRET PG9 antibody-gp120 binding inhibition. IC50, µM. 95 tested, under 10 active. AID 651848; in the data active = IC50 below about 10 µM
PGV04 binding DR = PGV04 binding, dose response counter-screen. AID 651937. shares compounds with PG9 binder. TR-FRET binding to control antibody PGV04. IC50, µM. 95 tested, 20% active
PG126 DR counter = binds control antibody PG126 in PG9 counter-screen | shares compounds with PG9 binder | TR-FRET binding to antibody PG126, counterscreen | IC50, µM | 95 tested, 20% active | AID 651939
NR1D1 mod conf = Rev-erb alpha (human) modulation, hit confirmation; Rev-erb alpha FITC-DNA binding, fluorescence polarization, 90 min; AID 1259319; 3,000 tested, 61% active; shares compounds with NR1D1 modulator; activation, % at 25 µM;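 active = activation at or above a set limit, or at least 3 SD above the negative control mean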;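 also: 0% = 35 nM protein with DMSO and 100% = 750 nM protein high control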
RORg counter = counter-screen for Rev-erb alpha modulators: RORgamma DNA binding. shares compounds with NR1D1 modulator. purified RORgamma protein-FITC-DNA binding, fluorescence polarization. IC50, µM. 910 tested, 8% active. AID 1259320;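 active = Compounds whose fitted half-maximal concentration for disrupting protein-DNA binding is below 10 micromolar; the record names Rev-erb in its text, so the target is in doubt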
An asterisk follows results filed as active; i = inactive; nt = no result shown. Rule as the data show it, unless noted: active = IC50 below about 9 µM; inactive = the rest.

SMILES	NR1D1 modulator	NR2E3 ag-1	PG9 binder	NR2E3 ag-2	PG9 bind confirm	PGV04 counter	NR1D1 mod conf	others
CCN(C(=O)COC(=O)c1cc(-c2ccccc2)nc2ccc(Br)cc12)C1CCS(=O)(=O)C1 (stereo unspecified)	42*	9	12*	12	23*	32*	43*
Cc1ccc(NC(=O)CN2CCN(c3nc(-c4ccccc4)cs3)CC2)cc1C	1	nt	nt	nt	nt	nt	nt
O=C(CCCCCn1c(=S)[nH]c2ccc(N3CCOCC3)cc2c1=O)NCc1ccc(Cl)cc1	18*	-11	21*	-9	16*	25*	1
CCOc1cc(C2C(C(=O)c3ccco3)=C(O)C(=O)N2CCc2ccccc2)ccc1O (stereo unspecified)	-2	-19	-3	6	nt	nt	nt
CCC(=O)c1cn(CC(=O)Nc2ccc(C)cc2C)c2ccccc12	36*	14	12*	-1	12*	18*	40*	RORg counter=9.8*
COCC1CCN(C(=O)c2cc(COc3ccc(-n4cncn4)cc3)on2)CC1	4	16	0	3	nt	nt	nt
CC[C@@H](C(=O)[C@@H](C)[C@@H](O)[C@H](C)[C@@H]1O[C@@H]([C@@H](CC)C(=O)O)CC[C@@H]1C)[C@H]1OC2(C=C[C@@H](O)[C@]3(CC[C@@](C)([C@H]4CC[C@](O)(CC)[C@H](C)O4)O3)O2)[C@H](C)C[C@@H]1C (stereo partly specified)	3	nt	nt	nt	nt	nt	nt
COc1cc(NC(=O)CCn2c(=S)[nH]c3ccccc3c2=O)cc(OC)c1OC	27*	3	81*	nt	79*	81*	36*	RORg counter=>40
O=C(NCc1ccccc1Cl)O[C@H]1CC[C@@]23CCCN2C(=O)CCC[C@H]3C1	-3	nt	nt	nt	nt	nt	nt
C=CCN(CC#Cc1ccccc1)CC1CC1	2	nt	nt	nt	nt	nt	nt
Cc1cc2ccccc2nc1SCC(=O)NC1CCCCC1	4	-13	6	3	nt	nt	nt
C=CCOC(=O)N[C@H](c1ccccc1)[C@H](C)/C=C/CC(=O)OC	0	nt	nt	nt	nt	nt	nt
NC(=O)c1nsc(C(=O)N(c2ccccc2)C(C(=O)NCc2ccc(F)cc2)c2ccc(O)cc2)c1N (stereo unspecified)	20*	12	9.9*	6	4	9.8*	12
COc1cccc(-c2nnc(SCC(=O)Nc3ccc(Oc4ccccc4)cc3)n2Cc2ccco2)c1	3	nt	nt	nt	nt	nt	nt
OC(c1ccccc1)(c1ccccc1)C1CCN(CCCNc2ccc(C(F)(F)F)cc2)CC1	1	nt	nt	nt	nt	nt	nt
O=C(c1ccc(CSc2nc3ccncc3[nH]2)cc1)N1CCCCCC1	-2	-71	-3	1	nt	nt	nt
Cc1ccc2nc3c(cc(C(=O)NC4CCS(=O)(=O)C4)n3Cc3ccccc3)c(=O)n2c1 (stereo unspecified)	26*	-9	23*	0	20*	31*	0
N=c1ccn2c(n1)O[C@@H]1[C@@H](O)[C@H](CO)O[C@@H]12	-6	nt	nt	nt	nt	nt	nt
CC(=O)c1cc(-c2cccc(C#N)c2)c(=O)n2c1CCC2	-1	nt	nt	nt	nt	nt	nt
CCOC(=O)c1ccc(NC(=O)CSc2nnc(-c3cc(-c4ccccc4)n[nH]3)n2N)cc1	10	nt	nt	nt	nt	nt	nt
COc1ccc(N(C(=O)c2snc(C(N)=O)c2N)C(C(=O)NCc2ccccc2)c2ccc(O)cc2)cc1 (stereo unspecified)	-4	-13	-1	nt	nt	nt	nt
O=C(CCCCCn1c(=S)[nH]c2ccc(N3CCOCC3)cc2c1=O)NCc1ccc2c(c1)OCO2	22*	-45	21*	-17	17*	24*	-25
COc1ccc(C(=O)Nc2nc3ccc4nc(C)sc4c3s2)cc1	34*	-12	13*	-34	9.8*	12*	42*	RORg counter=>40
O=C(CSc1nc2ncc(Cl)cc2[nH]1)c1c[nH]c2ccccc12	23*	-9	35*	10	35*	51*	23*
CCn1c(=NC(=O)c2ccc(N3C(=O)CCC3=O)cc2)sc2c(OC)ccc(OC)c21	82*	-25	16*	2	31*	56*	96*	RORg counter=i
SMILES	NR1D1 modulator	NR2E3 ag-1	PG9 binder	NR2E3 ag-2	PG9 bind confirm	PGV04 counter	NR1D1 mod conf	others
COc1cccc(-c2nnc3sc(-c4cccs4)nn23)c1	41*	-59	39*	0	33*	57*	13
COc1ccccc1N(C)S(=O)(=O)c1ccc(C(=O)Nc2nc(C)c(C(C)=O)s2)cc1	104*	4	40*	12	41*	61*	87*	RORg counter=>40
S=C1NC[C@H](Cc2ccccc2)N1CC1CCN(CCCC2CCCCC2)CC1	-6	nt	-1	nt	nt	nt	nt
COC(=O)C1=C(C)N(Cc2cccc(C(F)(F)F)c2)C(=NCc2ccccc2C(F)(F)F)NC1c1cccc(F)c1 (stereo unspecified)	-3	nt	0	nt	nt	nt	nt
C=CCN(CC#Cc1ccc(C)cc1)Cc1ccc(OC)cc1OC	4	nt	nt	nt	nt	nt	nt
CCN(CC)c1ccc2nc3c4ccccc4c(=O)cc-3oc2c1	-1	nt	-12	nt	nt	nt	nt
CC(C)CNc1nnnc2c1sc1nc(N3CCOCC3)c3c(c12)CC(C)(C)SC3	-5	-4	1	2	nt	nt	nt
Cc1cc(=O)[nH]c(SCC(=O)Nc2ccc(Cl)cc2)n1	0	nt	nt	nt	nt	nt	nt
Cc1cc(-c2n[nH]c(=S)n2N=Cc2ccc(OCc3ccccc3)cc2)n[nH]1	-1	nt	nt	nt	nt	nt	nt
CCNC(=O)OCCN1C(=O)CCC12CCC(c1ccc(Cl)cc1)CC2 (stereo unspecified)	4	nt	nt	nt	nt	nt	nt
O=C(COC(=O)c1n[nH]c2ccccc12)NC(=O)NC12CC3CC(CC(C3)C1)C2	17*	-24	18*	11	22*	31*	31*
CCOc1ccc(OCC)c(NC(=O)c2[nH]c(C)c(C(C)=O)c2C)c1	59*	-24	16*	11	11*	8	52*	PG9 bind DR=>67;PGV04 binding DR=3.6*;PG126 DR counter=3.9*;RORg counter=>40
Fc1cccc2sc(Nc3nc4c(F)cccc4s3)nc12	68*	-18	23*	2	24*	38*	58*	RORg counter=>40
